According to ChEMBL document CHEMBL4219052, “Synthesis and biological evaluation of 6-substituted-5-fluorouridine ProTides” (Bioorg Med Chem, 2018):

Legend:
RL = assay: Cytotoxicity against human RL cells after 72 hrs by MTS assay; assay type: functional, cell-based
Method in brief: (§1)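 Commercial screen: tumour cells seeded at 0.5 to 100 x 10³ cells/well the day before dosing, then exposed 72 h to compound in duplicate, 9 serial 3.16-fold dilutions from 198 µM top concentration. MTS added for a further 4 h at 37 °C, absorbance read; IC50 taken as 50% inhibition of viability by curve fitting.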

MV4-11 = assay: Cytotoxicity against human MV411 cells after 72 hrs by MTS assay; assay type: functional, cell-based; conditions: MV4-11, 72 h; method in brief: as §1
[1] = Cytotoxicity against human Hs445 cells after 72 hrs by MTS assay; assay type: functional, cell-based; conditions: Hs 445, 72 h; method in brief: as §1
[2] = Cytotoxicity against African green monkey Vero cells measured after 3 days by CelltiterGlo luminescence assay; assay type: cell-based; conditions: chlorocebus sabaeus
Method in brief: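 Vero cells seeded and left overnight; growth medium then replaced by serial compound dilutions, added in triplicate; medium-only wells defined 0% cytotoxicity. On day 3 cells were lysed and ATP content measured by luciferase luminescence (CellTiter-Glo); CC50 obtained from a 4-PL curve fit.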

Chikungunya virus = assay: Antiviral activity against Chikungunya virus infected in African green monkey Vero cells assessed as reduction in virus-induced cytopathic effect pretreated for 1 hr followed by viral infection measured after 3 days by crystal violet staining based assay; assay type: functional, organism-based
HEL 92.1.7 = assay: Cytotoxicity against human HEL 92.1.7 cells after 72 hrs by MTS assay; assay type: functional, cell-based; conditions: HEL 92.1.7, 72 h; method in brief: as §1
SW-620 = assay: Cytotoxicity against human SW620 cells after 72 hrs by MTS assay; assay type: functional, cell-based; conditions: SW-620, 72 h; method in brief: as §1
MCF7 = assay: Cytotoxicity against human MCF7 cells after 72 hrs by MTS assay; assay type: functional, cell-based; conditions: MCF7, 72 h; method in brief: as §1
MIA PaCa-2 = assay: Cytotoxicity against human MIAPaCa2 cells after 72 hrs by MTS assay; assay type: functional, cell-based; conditions: MIA PaCa-2, 72 h; method in brief: as §1
Carboxypeptidase Y = target: T1, Carboxypeptidase Y (Saccharomyces cerevisiae (strain ATCC 204508 / S288c) (Baker's yeast), UniProt P00729); assay: Prodrug activation assessed as yeast carboxypeptidase Y mediated diastereoisomer formation at pH 7.6 by 31P NMR analysis
T1 sequence (P00729 whole entry): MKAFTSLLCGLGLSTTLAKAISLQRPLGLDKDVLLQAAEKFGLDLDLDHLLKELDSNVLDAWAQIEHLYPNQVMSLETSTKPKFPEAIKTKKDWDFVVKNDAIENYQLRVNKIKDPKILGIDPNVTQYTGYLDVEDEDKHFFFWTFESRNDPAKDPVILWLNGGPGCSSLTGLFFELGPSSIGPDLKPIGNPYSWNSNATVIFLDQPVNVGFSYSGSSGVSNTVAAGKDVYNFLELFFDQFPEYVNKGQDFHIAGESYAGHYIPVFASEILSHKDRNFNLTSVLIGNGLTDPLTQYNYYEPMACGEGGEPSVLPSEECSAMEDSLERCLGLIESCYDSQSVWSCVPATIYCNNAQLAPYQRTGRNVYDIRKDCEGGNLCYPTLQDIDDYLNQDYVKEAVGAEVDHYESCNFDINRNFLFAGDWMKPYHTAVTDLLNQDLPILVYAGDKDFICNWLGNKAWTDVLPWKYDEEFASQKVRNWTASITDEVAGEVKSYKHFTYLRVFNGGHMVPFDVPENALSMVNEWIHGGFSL
Method in brief: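 ProTide (5.0 mg) dissolved in acetone-d6 (0.15 mL) plus Trizma buffer pH 7.6 (0.30 mL), treated with carboxypeptidase Y; conversion followed by ³¹P NMR over 14 h.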

[3] = target: Orotidine 5'-phosphate decarboxylase (Methanobacterium thermoautotrophicum, UniProt O26232); assay: Inhibition of Methanobacterium thermoautotrophicum ODCase; set-up: species or system Methanothermobacter thermautotrophicus
Chain of Orotidine 5'-phosphate decarboxylase (Methanobacterium thermoautotrophicum, UniProt O26232) (O26232 whole entry): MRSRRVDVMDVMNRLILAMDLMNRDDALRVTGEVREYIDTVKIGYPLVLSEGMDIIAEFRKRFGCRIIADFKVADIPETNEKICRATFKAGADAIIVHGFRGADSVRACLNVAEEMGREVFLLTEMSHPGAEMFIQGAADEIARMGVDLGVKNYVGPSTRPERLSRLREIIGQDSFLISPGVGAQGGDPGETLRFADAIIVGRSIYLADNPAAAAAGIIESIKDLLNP

[4] = target: T2, Orotidine 5'-phosphate decarboxylase (Saccharomyces cerevisiae S288c, UniProt P03962); assay: Inhibition of yeast ODCase
T2 sequence (P03962 whole entry): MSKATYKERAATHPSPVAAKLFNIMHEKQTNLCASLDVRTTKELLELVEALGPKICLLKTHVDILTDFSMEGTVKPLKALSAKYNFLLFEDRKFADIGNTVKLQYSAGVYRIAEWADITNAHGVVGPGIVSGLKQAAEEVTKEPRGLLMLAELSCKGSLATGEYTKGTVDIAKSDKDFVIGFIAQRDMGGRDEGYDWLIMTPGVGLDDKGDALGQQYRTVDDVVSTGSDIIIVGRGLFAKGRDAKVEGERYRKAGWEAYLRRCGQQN

[5] = target: T3, Uridine 5'-monophosphate synthase (Homo sapiens, UniProt P11172); assay: Inhibition of human ODCase
T3 sequence (P11172 whole entry): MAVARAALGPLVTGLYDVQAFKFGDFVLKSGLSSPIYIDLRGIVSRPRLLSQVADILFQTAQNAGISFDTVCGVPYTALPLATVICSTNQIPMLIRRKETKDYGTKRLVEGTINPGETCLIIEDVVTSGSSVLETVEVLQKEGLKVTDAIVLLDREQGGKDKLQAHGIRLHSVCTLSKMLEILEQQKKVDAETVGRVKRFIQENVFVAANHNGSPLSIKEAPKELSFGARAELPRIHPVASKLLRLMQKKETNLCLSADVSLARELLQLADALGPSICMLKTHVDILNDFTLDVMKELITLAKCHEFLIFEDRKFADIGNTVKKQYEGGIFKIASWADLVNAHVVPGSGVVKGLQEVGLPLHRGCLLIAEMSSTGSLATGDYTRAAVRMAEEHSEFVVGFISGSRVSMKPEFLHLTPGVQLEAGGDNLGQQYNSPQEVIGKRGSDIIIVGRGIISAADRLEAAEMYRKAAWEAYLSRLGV

| Compound | IC50 (RL) [µM] | IC50 (MV4-11) [µM] | IC50 [1] [µM] | CC50 at 72 h [2] [µM] | EC50 (Chikungunya virus) [µM] | IC50 (HEL 92.1.7) [µM] | IC50 (SW-620) [µM] | IC50 (MCF7) [µM] | IC50 (MIA PaCa-2) [µM] | Drug metabolism (Carboxypeptidase Y) [ppm] | Ki [3] [µM] | Ki [4] [µM] | Ki [5] [µM] |
| --- | --- | --- | --- | --- | --- | --- | --- | --- | --- | --- | --- | --- | --- |
| Cc1c(F)c(=O)[nH]c(=O)n1[C@@H]1O[C@H](COP(=O)(N[C@@H](C)C(=O)OCC(C)(C)C)Oc2cccc3ccccc23)[C@@H](O)[C@H]1O (stereo partly specified) | > 50 | > 50 | > 50 | 81.3 | > 200 | > 50 | > 50 | > 50 | > 50 |  |  |  |  |
| Cc1c(F)c(=O)[nH]c(=O)n1[C@@H]1O[C@H](CO)[C@@H](O)[C@H]1O | 16 | 2 | 7 | 9.04 | > 200 | 14 | 8.5 | 5.4 | 12 |  |  |  |  |
| CCCCCCOC(=O)[C@H](C)NP(=O)(OC[C@H]1O[C@@H](n2c(N=[N+]=[N-])c(F)c(=O)[nH]c2=O)[C@H](O)[C@@H]1O)Oc1cccc2ccccc12 (stereo partly specified) | 9 | 6.2 | 6 |  |  | 10 | 21 | 31 | 24 |  |  |  |  |
| Cc1c(F)c(=O)[nH]c(=O)n1[C@@H]1O[C@H](COP(=O)(N[C@@H](C)C(=O)OCc2ccccc2)Oc2cccc3ccccc23)[C@@H](O)[C@H]1O (stereo partly specified) | > 50 | > 50 | > 50 | > 200 | > 200 | > 50 | > 50 | > 50 | > 50 |  |  |  |  |
| CCc1c(F)c(=O)[nH]c(=O)n1[C@@H]1O[C@H](CO)[C@@H](O)[C@H]1O | > 50 |  | > 50 | > 200 | > 200 | > 50 | > 50 | > 50 |  |  |  |  |  |
| CCCCCCOC(=O)[C@H](C)NP(=O)(OC[C@H]1O[C@@H](n2c(N=[N+]=[N-])c(F)c(=O)[nH]c2=O)[C@H](O)[C@@H]1O)Oc1ccccc1 (stereo partly specified) | 20 | 9 | 18 |  |  | 39 | 38 | > 50 | > 50 | 3.64 to 3.82 |  |  |  |
| O=c1cnn([C@@H]2O[C@H](CO)[C@@H](O)[C@H]2O)c(=O)[nH]1 [6-AZAURIDINE] |  |  |  | > 10 | 0.468 |  |  |  |  |  | 11 | 0.064 |  |
| Cc1c(F)c(=O)[nH]c(=O)n1[C@@H]1O[C@H](COP(=O)(N[C@@H](C)C(=O)OCc2ccccc2)Oc2ccccc2)[C@@H](O)[C@H]1O (stereo partly specified) | > 50 | > 50 | > 50 |  |  | > 50 | > 50 | > 50 | > 50 |  |  |  |  |
| CCOC(=O)[C@H](C)NP(=O)(OC[C@H]1O[C@@H](n2c(N=[N+]=[N-])c(F)c(=O)[nH]c2=O)[C@H](O)[C@@H]1O)Oc1ccccc1 (stereo partly specified) | > 50 | > 50 | 44 |  |  | > 50 | > 50 | > 50 | > 50 |  |  |  |  |
| NC(=O)c1[nH]nc([C@@H]2O[C@H](CO)[C@@H](O)[C@H]2O)c1O [PYRAZOFURIN] |  |  |  |  |  |  |  |  |  |  | 6.2 |  | 0.017 |
| CCc1c(F)c(=O)[nH]c(=O)n1[C@@H]1O[C@H](COP(=O)(N[C@@H](C)C(=O)OCc2ccccc2)Oc2cccc3ccccc23)[C@@H](O)[C@H]1O (stereo partly specified) | 27 |  | 10 | 53.1 | > 50 | > 50 | 12 | > 50 |  |  |  |  |  |
